Data taken from PMC6531046 (Bioorganic & medicinal chemistry, 2019).
Entries after “also recorded” stand apart in the source; their conditions may differ.

Tests used:
[1] = tested on: T. b. brucei Lister 427 cells; experiment: T. brucei cell viability analysis; assay type: cell-based, Trypanosoma brucei brucei; conditions: IC50 mammalian cells / IC50 T. brucei
Procedure, shortened: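 Index is mammalian-cell IC50 divided by T. brucei IC50. Parasite arm: bloodstream-form Lister 427 in HMI-9/10% FBS, 37°C, 7.5% CO2; 5,000 cells, compound with 0.1% DMSO, 48 h; MTS 3 h, A490. Mammalian arm: HEK293 or RAW264.7 in RPMI1640/10% FBS, 3000 cells seeded 24 h, compound 48 h; MTT 3 h, A570. Quadruplicates normalized, dose–response fitted.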

tubulin = tubulin (Trypanosoma brucei rhodesiense, UniProt P04106+P04107); experiment: Tubulin polymerization in T. brucei cells; assay type: cell-based; conditions: 12 h treatment, different doses, western blot vs DMSO
Procedure, shortened: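 Bloodstream-form T. b. brucei Lister 427 (HMI-9, 10% FBS, 37°C, 7.5% CO2) treated 12 h with varying doses in 0.5% DMSO; washed in TDB with protease inhibitors, lysed 5 min at 4°C in Pipes pH 6.8/EGTA/MgCl2/0.15% Triton X-100/glycerol; 15,000 g 30 min spin separated soluble (non-polymerized) supernatant from pellet, RIPA-boiled (polymerized). Equal cell-equivalent fractions blotted with anti-tubulin antibody.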

[2] = tested on: T. b. brucei Lister 427 cells; conditions: earlier study, cited from earlier work

tubulin, sequence (P04107 whole entry): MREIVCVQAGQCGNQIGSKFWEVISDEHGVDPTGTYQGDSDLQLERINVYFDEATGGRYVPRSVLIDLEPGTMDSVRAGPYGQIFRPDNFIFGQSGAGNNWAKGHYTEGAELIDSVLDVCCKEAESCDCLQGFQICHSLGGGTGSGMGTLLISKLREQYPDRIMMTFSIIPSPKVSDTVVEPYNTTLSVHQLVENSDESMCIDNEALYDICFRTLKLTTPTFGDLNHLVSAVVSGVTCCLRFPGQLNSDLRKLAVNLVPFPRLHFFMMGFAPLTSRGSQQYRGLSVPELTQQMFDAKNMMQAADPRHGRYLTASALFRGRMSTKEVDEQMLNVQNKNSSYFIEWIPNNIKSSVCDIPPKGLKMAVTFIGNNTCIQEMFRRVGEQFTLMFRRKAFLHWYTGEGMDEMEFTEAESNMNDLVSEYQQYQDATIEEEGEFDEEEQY
tubulin, sequence (P04106 whole entry): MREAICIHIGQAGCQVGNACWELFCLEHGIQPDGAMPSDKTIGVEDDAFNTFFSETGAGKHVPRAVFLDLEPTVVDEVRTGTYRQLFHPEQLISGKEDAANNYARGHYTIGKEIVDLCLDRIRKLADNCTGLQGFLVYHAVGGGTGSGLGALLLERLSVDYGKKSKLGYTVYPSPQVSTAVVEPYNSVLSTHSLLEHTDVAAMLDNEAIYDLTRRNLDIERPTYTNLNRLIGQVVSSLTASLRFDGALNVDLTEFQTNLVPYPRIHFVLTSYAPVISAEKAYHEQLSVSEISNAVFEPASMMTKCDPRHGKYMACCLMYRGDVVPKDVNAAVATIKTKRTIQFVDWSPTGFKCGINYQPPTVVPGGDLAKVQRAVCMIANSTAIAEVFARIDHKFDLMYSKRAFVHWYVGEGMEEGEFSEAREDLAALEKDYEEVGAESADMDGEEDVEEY

SMILES | selectivity index (mammalian cell line not given) [1] | effect on tubulin polymerization in T. brucei cells (tubulin) | selectivity index ([2]; IC50 human cell growth / IC50 T. brucei cell growth) | IC50 to inhibit trypanosomal cell proliferation [2] [nM]
Cc1cc(NC(=O)c2cc(C(F)(F)F)cc(C(F)(F)F)c2)ccc1NS(C)(=O)=O [Compound 5, N-(4-(Methylsulfonamido)-3-Methylphenyl)-3,5-Bis(Trifluoromethyl)Benzamide] | above 50 | profound effect on tubulin function; also recorded: decreased the amount of polymerized tubulin in a dose-dependent manner; also recorded: inhibit the tubulin polymerization in T. brucei cells |  | 
Cc1cc(NC(=O)c2cc(C(F)(F)F)cc(C(F)(F)F)c2)ccc1NS(=O)(=O)C(F)(F)F [Compound 15, N-(3-Methyl-4-Trifluoromethanesulfonylamino-Phenyl)-3,5-Bis-Trifluoromethyl-Benzamide] |  |  | around 7000 | 70
CCS(=O)(=O)Nc1ccc(NC(=O)c2ccc(Cl)c([N+](=O)[O-])c2)cc1Cl [Compound 39, 4-Chloro-N-(3-Chloro-4-(Ethylsulfonamido)-Phenyl)-3-Nitrobenzamide] | below 50 |  |  | 
CCS(=O)(=O)Nc1ccc(NC(=O)c2cc(C(F)(F)F)cc(C(F)(F)F)c2)cc1Cl [Compound 40, N-(3-Chloro-4-(Ethylsulfonamido)Phenyl)-3,5-Bis(Trifluoromethyl)Benzamide] | below 50 |  |  | 
N#Cc1ccc(C(=O)Nc2ccc(NS(=O)(=O)C(F)(F)F)c(F)c2)cc1 [Compound 57, 4-Cyano-N-(3-Fluoro-4-(Trifluoromethylsulfonamido)Phenyl)Benzamide] |  | decreased the amount of polymerized tubulin in a dose-dependent manner; also recorded: inhibit the tubulin polymerization in T. brucei cells |  | 
